This is an account of results in ChEMBL document CHEMBL3259712, “New 5-unsubstituted dihydropyridines with improved CaV1.3 selectivity as potential neuroprotective agents against ischemic injury” (J Med Chem, 2014).

Data set [1] relates to SH-SY5Y. As to the kind of experiment: Neuroprotective activity against rotenone-oligomycin A-induced oxidative stress in human SH-SY5Y cells assessed as survival incubated with rot/oligo for 8 hrs followed by treated with compound at 0.3 uM for 16 hrs by MTT assay (Rvb =70.6 +/- 1.8%). Format: functional. To be noted: read-out: Survival. Summed up:
(§1)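 SH-SY5Y cells cultured 24 h, then exposed to rotenone/oligomycin A (30/10 μM) for 8 h at 37 °C. Stressor removed; compound in 1% FBS medium added for 16 h. DMSO-only control. MTT reduction (5 mg/mL, 2 h, 37 °C; OD 540 nm). Survival relative to untreated basal; mean ± SEM of five to seven cultures in triplicate.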

Data set [2] relates to SH-SY5Y. As to the kind of experiment: Neuroprotective activity against rotenone-oligomycin A-induced oxidative stress in human SH-SY5Y cells assessed as protection incubated with rot/oligo for 8 hrs followed by treated with compound at 0.3 uM for 16 hrs by MTT assay relative to control. Format: functional.
Data set [3] deals with SH-SY5Y. As to the kind of experiment: Neuroprotective activity against rotenone-oligomycin A-induced oxidative stress in human SH-SY5Y cells assessed as protection at 0.3 uM co-incubated rot/oligo for 24 hrs by MTT assay relative to control. The format is functional.
For data set [4], the system named is SH-SY5Y. As to the kind of experiment: Neuroprotective activity against rotenone-oligomycin A-induced oxidative stress in human SH-SY5Y cells assessed as survival at 0.3 uM co-incubated rot/oligo for 24 hrs by MTT assay (Rvb =65.6 +/- 1.3%). The format is functional. To be noted: read-out: Survival.
The test system of data set [5] is SH-SY5Y. Description: Neuroprotective activity against rotenone-oligomycin A-induced oxidative stress in human SH-SY5Y cells assessed as survival at 5 uM co-incubated rot/oligo for 24 hrs by MTT assay (Rvb =65.6 +/- 1.3%). The format is functional. To be noted: read-out: Survival.
In data set [6] the target is Voltage-dependent L-type calcium channel subunit alpha-1C (Rattus norvegicus, UniProt P22002). As to the kind of experiment: Inhibition of rat Cav1.2 channel in rat mesenteric artery assessed as relaxation of 70 mM K+ induced contraction. Format: tissue-based. To be noted: for inhibition (INH): rat. Summed up:
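Third-order mesenteric artery segments (2 mm) from 6-month-old Wistar Kyoto rats on a wire myograph, isometric tension, Krebs−Henseleit at 37 °C, pH 7.4. Segments equilibrated, stretched to optimal diameter, tested with 120 mM KCl, endothelium checked with 10 μM acetylcholine.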

Data set [7] has as its system SH-SY5Y. As to the kind of experiment: Neuroprotective activity against K+ induced Ca2+ overload in human SH-SY5Y cells assessed as survival at 5 uM after 24 hrs by MTT assay (reference value: 52.1 +/- 3.5%). Format: functional. To be noted: read-out: Survival.
The subject of data set [8] is SH-SY5Y. As to the kind of experiment: Neuroprotective activity against K+ induced Ca2+ overload in human SH-SY5Y cells assessed as protection at 5 uM after 24 hrs by MTT assay relative to control. Format: functional. Summed up:
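SH-SY5Y cells, 1 × 10⁵/well, 1% FBS medium, up to 13 passages. Compound diluted from 10⁻² M DMSO stock to 5 μM and co-incubated 24 h with 70 mM K⁺ (hypertonic); DMSO-only controls. MTT at 5 mg/mL for 2 h at 37 °C, read at 540 nm. % protection computed against basal as 100% survival and normalized to K⁺ toxicity; at least five cultures in triplicate.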

Data set [9] has as its system SH-SY5Y. As to the kind of experiment: Neuroprotective activity against rotenone-oligomycin A-induced oxidative stress in human SH-SY5Y cells assessed as protection at 5 uM co-incubated rot/oligo for 24 hrs by MTT assay relative to control. The format is functional. In a few lines: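 SH-SY5Y cells in 1% FBS medium co-incubated 24 h with compound and rotenone/oligomycin A (30/10 μM). Melatonin 0.3 μM was the positive control, and compounds were used at 5 μM. Viability by MTT reduction at 540 nm. % protection computed against basal as 100% and normalized to rot/olig toxicity; five to seven cultures in triplicate.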

Data set [10] deals with Voltage-dependent L-type calcium channel subunit alpha-1D (Homo sapiens, UniProt Q01668). Description: Inhibition of human Cav1.3 channel in human SH-SY5Y cells assessed as 70 mM K+ induced calcium elevation compound treated 15 mins before stimulus by Fluo-4/AM assay. The format is cell-based. In a few lines: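 SH-SY5Y cells grown 2 days, loaded with 10 μM Fluo-4/AM for 1 h at 37 °C in serum-free medium, washed with Krebs-HEPES and held 15 min at room temperature. Compound applied 15 min before 70 mM KCl.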
Voltage-dependent L-type calcium channel subunit alpha-1D, sequence (Q01668 whole entry): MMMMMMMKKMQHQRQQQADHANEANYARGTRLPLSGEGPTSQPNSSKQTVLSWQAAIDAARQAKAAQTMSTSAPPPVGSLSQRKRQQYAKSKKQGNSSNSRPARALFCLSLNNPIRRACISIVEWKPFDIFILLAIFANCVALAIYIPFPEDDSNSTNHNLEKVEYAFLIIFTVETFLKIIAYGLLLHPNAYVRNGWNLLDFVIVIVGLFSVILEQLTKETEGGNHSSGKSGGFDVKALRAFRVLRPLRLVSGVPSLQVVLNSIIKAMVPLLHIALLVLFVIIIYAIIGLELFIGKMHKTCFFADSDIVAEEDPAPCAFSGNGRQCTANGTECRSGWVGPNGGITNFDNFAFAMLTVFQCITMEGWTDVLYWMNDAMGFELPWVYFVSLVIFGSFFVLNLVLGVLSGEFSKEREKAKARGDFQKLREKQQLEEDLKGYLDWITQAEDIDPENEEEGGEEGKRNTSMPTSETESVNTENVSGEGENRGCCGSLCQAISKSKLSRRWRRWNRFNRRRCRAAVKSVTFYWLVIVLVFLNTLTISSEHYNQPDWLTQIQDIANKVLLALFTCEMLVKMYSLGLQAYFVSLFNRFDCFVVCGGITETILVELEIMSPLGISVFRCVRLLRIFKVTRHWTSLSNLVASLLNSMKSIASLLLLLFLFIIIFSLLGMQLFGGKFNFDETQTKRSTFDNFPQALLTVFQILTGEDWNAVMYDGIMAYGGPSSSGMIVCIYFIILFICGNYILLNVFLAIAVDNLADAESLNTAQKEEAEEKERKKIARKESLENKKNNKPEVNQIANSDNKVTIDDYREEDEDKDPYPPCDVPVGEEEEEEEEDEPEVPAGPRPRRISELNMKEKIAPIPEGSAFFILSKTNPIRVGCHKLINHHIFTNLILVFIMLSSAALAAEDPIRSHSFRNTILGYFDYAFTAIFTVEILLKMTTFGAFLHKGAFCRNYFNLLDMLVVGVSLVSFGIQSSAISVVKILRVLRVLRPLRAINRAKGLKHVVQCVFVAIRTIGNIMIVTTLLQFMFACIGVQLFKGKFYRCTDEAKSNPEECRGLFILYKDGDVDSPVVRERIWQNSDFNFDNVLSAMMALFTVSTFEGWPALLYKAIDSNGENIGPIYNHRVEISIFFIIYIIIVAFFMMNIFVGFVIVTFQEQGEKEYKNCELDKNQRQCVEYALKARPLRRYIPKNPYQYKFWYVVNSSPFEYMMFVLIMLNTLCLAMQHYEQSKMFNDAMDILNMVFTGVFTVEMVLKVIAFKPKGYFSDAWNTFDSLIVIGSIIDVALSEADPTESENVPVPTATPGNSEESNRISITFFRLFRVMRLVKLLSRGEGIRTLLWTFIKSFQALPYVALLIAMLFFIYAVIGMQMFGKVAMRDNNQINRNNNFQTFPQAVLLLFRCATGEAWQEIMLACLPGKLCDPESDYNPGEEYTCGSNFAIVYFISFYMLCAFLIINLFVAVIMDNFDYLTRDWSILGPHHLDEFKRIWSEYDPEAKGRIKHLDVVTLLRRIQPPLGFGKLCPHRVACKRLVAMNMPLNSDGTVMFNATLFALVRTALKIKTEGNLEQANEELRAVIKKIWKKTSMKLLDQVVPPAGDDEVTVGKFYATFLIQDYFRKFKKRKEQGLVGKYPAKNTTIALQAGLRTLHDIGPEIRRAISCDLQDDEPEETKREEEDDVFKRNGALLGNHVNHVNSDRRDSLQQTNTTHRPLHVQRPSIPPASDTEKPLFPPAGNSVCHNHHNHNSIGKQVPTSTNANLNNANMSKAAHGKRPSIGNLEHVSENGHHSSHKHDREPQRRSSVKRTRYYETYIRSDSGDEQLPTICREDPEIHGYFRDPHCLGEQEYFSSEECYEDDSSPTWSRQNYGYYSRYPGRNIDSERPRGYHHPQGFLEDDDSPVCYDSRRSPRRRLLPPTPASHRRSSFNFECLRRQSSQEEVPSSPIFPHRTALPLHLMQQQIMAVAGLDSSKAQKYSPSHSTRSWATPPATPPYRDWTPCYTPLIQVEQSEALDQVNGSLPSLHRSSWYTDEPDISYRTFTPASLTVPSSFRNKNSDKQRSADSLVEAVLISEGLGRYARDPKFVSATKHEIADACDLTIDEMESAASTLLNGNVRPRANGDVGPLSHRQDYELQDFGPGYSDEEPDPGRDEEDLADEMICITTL

Data set [11] concerns Hippocampus. As to the kind of experiment: Neuroprotective activity against oxygen-glucose deprivation induced-oxidative stress in rat hippocampal slices assessed as maximum protection treated at 10 uM during 120 mins of reoxygenation period by MTT assay (Rvb =40%). Format: functional. Summed up: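 Transverse hippocampal slices ([…] as printed) from adult male Sprague−Dawley rats (275−325 g). After 30 min stabilization, 15 min OGD at 37 °C in glucose-free Krebs (2-deoxyglucose) under 95% N₂/5% CO₂, then 120 min reoxygenation in oxygenated Krebs with compound (1, 3, 10 μM) present. MTT at 0.5 mg/mL for 30 min at 37 °C; control slices set as 100%; five experiments.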

In data set [12] the test system is SH-SY5Y. As to the kind of experiment: Neuroprotective activity against rotenone-oligomycin A-induced oxidative stress in human SH-SY5Y cells assessed as survival incubated with rot/oligo for 8 hrs followed by treated with compound at 5 uM for 16 hrs by MTT assay (Rvb =70.6 +/- 1.8%). Format: functional. To be noted: read-out: Survival. Summed up: as §1
Data set [13] has as its system SH-SY5Y. As to the kind of experiment: Neuroprotective activity against rotenone-oligomycin A-induced oxidative stress in human SH-SY5Y cells assessed as protection incubated with rot/oligo for 8 hrs followed by treated with compound at 5 uM for 16 hrs by MTT assay relative to control. Format: functional. In a few lines:
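SH-SY5Y cells cultured 24 h, then exposed to rotenone/oligomycin A (30/10 μM) for 8 h at 37 °C. Stressor was removed and cells incubated 16 h with compound in 1% FBS medium. Melatonin 0.3 μM was the positive control, and compounds were used at 5 μM. Viability by MTT; % protection against basal as 100%, normalized to rot/olig toxicity; five to seven cultures in triplicate.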

Data set [14] in a line: Selectivity ratio of IC50 for human Cav1.3 channel to IC50 for rat Cav1.2 channel.
Data set [15] has as its system SH-SY5Y. Description: Neuroprotective activity against K+ induced Ca2+ overload in human SH-SY5Y cells assessed as protection at 0.3 uM after 24 hrs by MTT assay relative to control. The format is functional.
In data set [16] the test system is SH-SY5Y. As to the kind of experiment: Neuroprotective activity against K+ induced Ca2+ overload in human SH-SY5Y cells assessed as survival at 0.3 uM after 24 hrs by MTT assay (reference value: 52.1 +/- 3.5%). To be noted: read-out: Survival. Format: functional.

pIC50: −log10 of the molar value. The source made the active and inactive calls. No cut-off for these calls is given here.

Voltage-dependent L-type calcium channel subunit alpha-1C, sequence (P22002 whole entry): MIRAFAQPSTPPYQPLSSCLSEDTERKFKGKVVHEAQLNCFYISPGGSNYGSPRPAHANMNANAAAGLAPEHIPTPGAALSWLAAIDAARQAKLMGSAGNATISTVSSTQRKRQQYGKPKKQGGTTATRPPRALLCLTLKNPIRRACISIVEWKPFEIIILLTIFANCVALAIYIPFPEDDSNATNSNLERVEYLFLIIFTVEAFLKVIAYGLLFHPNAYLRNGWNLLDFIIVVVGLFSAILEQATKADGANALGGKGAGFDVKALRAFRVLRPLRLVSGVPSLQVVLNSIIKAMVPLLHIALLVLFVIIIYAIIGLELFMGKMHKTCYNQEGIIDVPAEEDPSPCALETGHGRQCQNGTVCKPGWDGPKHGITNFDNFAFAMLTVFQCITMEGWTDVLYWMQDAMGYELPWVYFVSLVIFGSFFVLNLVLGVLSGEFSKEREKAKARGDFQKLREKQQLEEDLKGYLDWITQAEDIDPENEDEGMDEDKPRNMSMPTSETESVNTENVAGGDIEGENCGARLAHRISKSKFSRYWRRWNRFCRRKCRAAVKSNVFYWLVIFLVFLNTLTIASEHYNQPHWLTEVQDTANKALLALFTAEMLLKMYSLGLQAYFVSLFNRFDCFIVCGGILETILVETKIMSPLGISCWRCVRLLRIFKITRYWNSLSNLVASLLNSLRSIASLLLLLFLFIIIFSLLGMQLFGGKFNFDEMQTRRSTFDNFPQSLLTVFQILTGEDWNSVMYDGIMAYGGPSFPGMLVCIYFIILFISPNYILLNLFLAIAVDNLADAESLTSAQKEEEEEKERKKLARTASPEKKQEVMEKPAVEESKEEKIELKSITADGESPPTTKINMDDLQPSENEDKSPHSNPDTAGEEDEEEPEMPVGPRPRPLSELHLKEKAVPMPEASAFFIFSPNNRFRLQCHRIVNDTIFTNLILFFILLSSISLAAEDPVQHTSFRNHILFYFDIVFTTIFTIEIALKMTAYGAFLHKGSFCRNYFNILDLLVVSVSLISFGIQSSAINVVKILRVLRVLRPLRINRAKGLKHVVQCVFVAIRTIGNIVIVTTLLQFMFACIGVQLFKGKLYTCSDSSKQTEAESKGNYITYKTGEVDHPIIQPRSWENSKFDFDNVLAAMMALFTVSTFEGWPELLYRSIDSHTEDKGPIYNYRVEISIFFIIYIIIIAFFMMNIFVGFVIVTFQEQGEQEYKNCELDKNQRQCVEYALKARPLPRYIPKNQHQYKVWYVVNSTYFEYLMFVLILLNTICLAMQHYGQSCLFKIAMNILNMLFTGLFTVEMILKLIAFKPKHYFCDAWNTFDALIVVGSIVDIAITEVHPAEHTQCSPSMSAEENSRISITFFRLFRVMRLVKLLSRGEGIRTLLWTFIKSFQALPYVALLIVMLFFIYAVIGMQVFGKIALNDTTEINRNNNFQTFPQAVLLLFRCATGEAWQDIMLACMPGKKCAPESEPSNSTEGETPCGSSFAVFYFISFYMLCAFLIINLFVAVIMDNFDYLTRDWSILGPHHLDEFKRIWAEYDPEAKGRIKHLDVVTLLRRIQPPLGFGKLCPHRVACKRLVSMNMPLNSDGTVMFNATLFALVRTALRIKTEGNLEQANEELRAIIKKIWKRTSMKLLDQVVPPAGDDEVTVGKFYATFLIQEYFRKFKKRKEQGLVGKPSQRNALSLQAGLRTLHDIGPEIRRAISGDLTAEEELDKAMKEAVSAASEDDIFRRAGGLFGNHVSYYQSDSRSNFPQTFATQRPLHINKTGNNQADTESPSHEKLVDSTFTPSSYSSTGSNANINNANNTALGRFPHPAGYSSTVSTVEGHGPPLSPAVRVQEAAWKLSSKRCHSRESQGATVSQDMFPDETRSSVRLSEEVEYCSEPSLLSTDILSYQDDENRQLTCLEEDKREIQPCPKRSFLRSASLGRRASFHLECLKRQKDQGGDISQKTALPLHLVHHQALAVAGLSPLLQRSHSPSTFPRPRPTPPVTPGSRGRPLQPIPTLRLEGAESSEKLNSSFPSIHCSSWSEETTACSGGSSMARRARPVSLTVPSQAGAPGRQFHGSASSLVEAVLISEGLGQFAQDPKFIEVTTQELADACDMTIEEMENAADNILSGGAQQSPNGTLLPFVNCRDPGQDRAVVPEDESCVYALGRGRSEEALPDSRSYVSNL

For the compound `COc1ccc2[nH]cc(CCNC(C)=O)c2c1` [MELATONIN], the viability at 0.3 µM amounted to 87.8% in data set [1] and 82.5% in data set [4]. The Activity in [2] is 58.3%; in data set [3], 44.7%.

`CCOC(=O)C1=C(C)NC(c2ccccc2)=CC1c1ccc(C)cc1` (stereo unspecified): the results for the viability at 5 µM in [5], in data set [7] and in [12] were 83.5%, 72.3% and 88%, respectively. Further, the figures for the pIC50 in data set [6] and in [10] were 4.97 and 4.69, respectively. Also, in [6], the “inhibition (INH)” value was “Dose-dependent effect”. Also, the Activity worked out at 39.8% in data set [8], 53.3% in data set [9], 45% in [11] and 60.1% in data set [13]. Besides, the inhibition in [10] was determined as 43%. The Ratio IC50 in [14] was determined as 1.9.

Consider `COC(=O)C1=C(C)NC(C)=C(C(=O)OC)C1c1ccccc1[N+](=O)[O-]` [NIFEDIPINE], for which the viability at 5 µM in data set [5] came to 78.4%; in data set [7], 62.9%; in data set [12], 73.8%. Moreover, the “inhibition (INH)” value in [6] is on record as “Dose-dependent effect”. Also, the Activity in data set [8] was 20%; in data set [9] it was 29.3%; in data set [15], 15.8%; in data set [13], 11.7%. The viability at 0.3 µM in data set [16] was 58.7%. For the same compound, in [11], the result was inactive.

For the compound `CC1=C(C(=O)SC(C)(C)C)C(/C(C)=C/c2ccccc2)C=C(c2ccccc2)N1` (stereo unspecified), the figures for the viability at 5 µM in data set [5], in data set [7] and in data set [12] were 83.7%, 69% and 86.2%, respectively. In addition, the pIC50 in data set [6] is 4.69; in [10], 4.20. Further, the “inhibition (INH)” value in data set [6] is “Dose-dependent effect”. Further, the Activity in data set [8] is listed as 35.3%; in data set [9], 52.4%; in data set [11] it was 45%; in [13], 52.2%. In data set [14], the Ratio IC50 is 3.1.

In the case of `CC1(C)CC(=O)C2=C(C1)NC(c1ccccc1)=CC2c1ccccc1` (stereo unspecified), the viability at 5 µM in [5] came to 74.6%; in data set [7] it was 64%. Also, the pIC50 in data set [6] is 6.47; in [10], 5.55. Moreover, the “inhibition (INH)” value in data set [6] is listed as “Dose-dependent effect”. The Activity in [8] came out at 21.4%; in data set [9] it was 26.9%. For the same compound, the inhibition in data set [10] was 79%. The Ratio IC50 in data set [14] amounted to 8.3.
